In ChEMBL document CHEMBL1145326, “Antimycobacterial agents. Novel diarylpyrrole derivatives of BM212 endowed with high activity toward Mycobacterium tuberculosis and low cytotoxicity” (2006):
Converted amounts (≈) assume the structure as drawn.

How the values were obtained:
[1] = system: Mycolicibacterium smegmatis; experiment: Antibacterial activity against Mycobacterium smegmatis; format: functional
Outline: (§1)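 MIC by serial 2-fold tube dilution. Compound DMSO stocks were filter-sterilised (0.2 µm) and diluted in water. Tubes were inoculated with 10⁵–10⁶ CFU/mL of each mycobacterium and incubated at 37 °C for 3–21 days. Each run included a drug-free control tube. Values are in µg/mL.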

[2] = system: Vero; experiment: Cytotoxicity against Vero cell line; format: functional, Chlorocebus sabaeus
Outline: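 Vero cells were cultured for 24 h, then the medium was replaced with medium holding decreasing compound concentrations. After 5 days the cells were trypsinised and counted in a Neubauer chamber, in triplicate. MNTD₅₀ (µg/mL) is the concentration that decreased cell multiplication by less than 50% of control.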

[3] = system: Mycobacterium avium; experiment: Antibacterial activity against Mycobacterium avium; format: functional; outline: as §1
[4] = system: Mycobacterium marinum; experiment: Antibacterial activity against Mycobacterium marinum; format: functional; outline: as §1
[5] = system: Mycobacterium tuberculosis; experiment: Antibacterial activity against Mycobacterium tuberculosis 103471; format: functional; outline: as §1
[6] = system: Vero; experiment: Protection index, cytotoxicity against Vero cell line/antibacterial activity against Mycobacterium tuberculosis 103471; format: functional
Outline: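 Protection index is the ratio of Vero-cell MNTD₅₀ (cell counts after 5-day exposure) to the MIC against M. tuberculosis CIP 103471. The MIC came from 2-fold tube dilution, inoculum 10⁵–10⁶ CFU/mL, 37 °C.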

[7] = system: Mycobacterium tuberculosis; experiment: Antibacterial activity against intramacrophagic Mycobacterium tuberculosis; format: functional

| Compound | MIC [1] [µg/mL] | Maximal non-toxic dose 50 [2] [µg/mL] | MIC [3] [µg/mL] | MIC [4] [µg/mL] | MIC [5] [µg/mL] | PI [6] | MCC [7] [µg/mL] |
| --- | --- | --- | --- | --- | --- | --- | --- |
| Cc1cccc(-n2c(-c3ccc(F)cc3)cc(CN3CCSCC3)c2C)c1 | > 16 | 8 | 16 (≈ 42 µM) | > 16 | 4 (≈ 10.5 µM) | 2 | – |
| Cc1c(CN2CCSCC2)cc(-c2ccc(Cl)cc2Cl)n1-c1ccc(F)cc1 | > 16 | 64 | 4 (≈ 9.19 µM) | > 16 | 2 (≈ 4.59 µM) | 32 | – |
| Cc1cccc(-c2cc(CN3CCN(C)CC3)c(C)n2-c2ccc(F)cc2)c1 | > 16 | 8 | 16 (≈ 42.4 µM) | > 16 | 16 (≈ 42.4 µM) | 0.5 | – |
| CN[C@@H]1[C@H](O[C@H]2[C@H](O[C@H]3[C@H](O)[C@@H](O)[C@H](N=C(N)N)[C@@H](O)[C@@H]3N=C(N)N)O[C@@H](C)[C@]2(O)C=O)O[C@@H](CO)[C@H](O)[C@H]1O (stereo in doubt) [STREPTOMYCIN] | 8 (≈ 13.8 µM) | >64 | 8 (≈ 13.8 µM) | 32 (≈ 55 µM) | 0.5 (≈ 0.86 µM) | >128 | – |
| Cc1ccccc1-n1c(-c2ccc(F)cc2)cc(CN2CCSCC2)c1C | > 16 | 16 | 16 (≈ 42 µM) | > 16 | 8 (≈ 21 µM) | 2 | – |
| Cc1c(CN2CCSCC2)cc(-c2ccc(F)cc2)n1-c1ccccc1F | 8 (≈ 20.8 µM) | 8 | 8 (≈ 20.8 µM) | > 16 | 0.5 (≈ 1.3 µM) | 16 | 3 |
| Cc1cccc(-c2cc(CN3CCSCC3)c(C)n2-c2ccc(F)cc2)c1 | > 16 | 4 | 8 (≈ 21 µM) | > 16 | 2 (≈ 5.26 µM) | 2 | – |
| Cc1c(CN2CCN(C)CC2)cc(-c2ccc(F)cc2F)n1-c1ccc(F)cc1 | > 16 | 8 | 16 (≈ 40.1 µM) | > 16 | 4 (≈ 10 µM) | 2 | – |
| Cc1c(CN2CCSCC2)cc(-c2ccc(F)cc2)n1-c1ccccc1Cl | > 16 | 8 | > 16 | > 16 | 2 (≈ 4.99 µM) | 4 | – |
| Cc1c(CN2CCN(C)CC2)cc(-c2ccccc2Cl)n1-c1ccc(F)cc1 | > 16 | 2 | 16 (≈ 40.2 µM) | > 16 | 8 (≈ 20.1 µM) | 0.25 | – |
| Cc1c(CN2CCSCC2)cc(-c2ccccc2F)n1-c1ccc(F)cc1 | > 16 | 16 | 16 (≈ 41.6 µM) | > 16 | 0.5 (≈ 1.3 µM) | 32 | – |
| Cc1c(CN2CCN(C)CC2)cc(-c2ccc(F)cc2)n1-c1ccccc1F | 0.3 (≈ 0.786 µM) | 8 | 16 (≈ 41.9 µM) | > 16 | 8 (≈ 21 µM) | 1 | – |
| Cc1c(CN2CCSCC2)cc(-c2ccc(F)cc2)n1-c1ccc(F)cc1F | > 16 | 16 | 16 (≈ 39.8 µM) | 16 (≈ 39.8 µM) | 2 (≈ 4.97 µM) | 8 | – |
| Cc1ccc(-c2cc(CN3CCN(C)CC3)c(C)n2-c2ccc(F)cc2)cc1 | 8 (≈ 21.2 µM) | 8 | 4 (≈ 10.6 µM) | > 16 | 4 (≈ 10.6 µM) | 2 | – |
| Cc1c(CN2CCN(C)CC2)cc(-c2ccc(Cl)cc2Cl)n1-c1ccc(F)cc1 | > 16 | 16 | 2 (≈ 4.63 µM) | > 16 | 8 (≈ 18.5 µM) | 2 | – |
| Cc1c(CN2CCN(C)CC2)cc(-c2ccc(F)cc2)n1-c1ccc(Cl)cc1Cl | > 16 | 2 | 4 (≈ 9.25 µM) | 8 (≈ 18.5 µM) | 4 (≈ 9.25 µM) | 0.5 | – |
| Cc1c(CN2CCSCC2)cc(-c2ccc(F)cc2F)n1-c1ccc(F)cc1 | > 16 | 16 | 16 (≈ 39.8 µM) | 16 (≈ 39.8 µM) | 0.5 (≈ 1.24 µM) | 32 | – |
| Cc1ccc(-n2c(-c3ccc(F)cc3)cc(CN3CCN(C)CC3)c2C)cc1 | > 16 | 8 | 16 (≈ 42.4 µM) | 8 (≈ 21.2 µM) | 16 (≈ 42.4 µM) | 0.5 | – |
| Cc1c(CN2CCSCC2)cc(-c2ccc(F)cc2)n1-c1ccc(Cl)cc1Cl | 16 (≈ 36.7 µM) | 4 | 2 (≈ 4.59 µM) | 8 (≈ 18.4 µM) | 1 (≈ 2.3 µM) | 4 | – |
| Cc1c(CN2CCN(C)CC2)cc(-c2ccc(F)cc2)n1-c1ccccc1Cl | > 16 | 8 | > 16 | > 16 | 4 (≈ 10.1 µM) | 2 | – |
| Cc1ccccc1-n1c(-c2ccc(F)cc2)cc(CN2CCN(C)CC2)c1C | > 16 | 2 | > 16 | > 16 | > 16 | – | – |
| Cc1c(CN2CCN(C)CC2)cc(-c2ccc(F)cc2)n1-c1ccc(F)cc1F | > 16 | 16 | 16 (≈ 40.1 µM) | 16 (≈ 40.1 µM) | 16 (≈ 40.1 µM) | 1 | – |
| NNC(=O)c1ccncc1 [ISONIAZID] | 64 (≈ 467 µM) | 32 | 32 (≈ 233 µM) | 16 (≈ 117 µM) | 0.25 (≈ 1.82 µM) | 128 | – |
| Cc1ccc(-n2c(-c3ccc(F)cc3)cc(CN3CCSCC3)c2C)cc1 | 16 (≈ 42 µM) | 32 | 8 (≈ 21 µM) | 8 (≈ 21 µM) | 1 (≈ 2.63 µM) | 32 | – |
| Cc1c(CN2CCN(C)CC2)cc(-c2ccccc2F)n1-c1ccc(F)cc1 | > 16 | 4 | > 16 | > 16 | > 16 | – | – |
| Cc1ccccc1-c1cc(CN2CCSCC2)c(C)n1-c1ccc(F)cc1 | > 16 | 8 | 8 (≈ 21 µM) | > 16 | 4 (≈ 10.5 µM) | 2 | – |
| Cc1cccc(-n2c(-c3ccc(F)cc3)cc(CN3CCN(C)CC3)c2C)c1 | > 16 | 16 | > 16 | > 16 | 16 (≈ 42.4 µM) | 1 | – |
| Cc1c(CN2CCN(C)CC2)cc(-c2ccc(Cl)cc2)n1-c1ccc(Cl)cc1 | 25 (≈ 60.3 µM) | 4 | 0.4 (≈ 0.965 µM) | 100 (≈ 241 µM) | 0.7 (≈ 1.69 µM) | 5.6 | – |
| Cc1ccccc1-c1cc(CN2CCN(C)CC2)c(C)n1-c1ccc(F)cc1 | > 16 | 2 | > 16 | > 16 | > 16 | – | – |
| Cc1c(CN2CCSCC2)cc(-c2ccccc2Cl)n1-c1ccc(F)cc1 | > 16 | 4 | 16 (≈ 39.9 µM) | > 16 | 4 (≈ 9.98 µM) | 1 | – |
